Measured values reported in ChEMBL document CHEMBL1122366, “Potential antiatherosclerotic agents. 3. Substituted benzoic and non benzoic acid analogues of cetaben” (1983).

Legend:
Rattus norvegicus [1] = assay: In vivo triglyceride lowering activity when dosed as 0.01 % of the diet; assay type: functional
Summary of the method: (§1)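 Normal rats were dosed in the diet. Serum sterol and triglyceride levels were measured and expressed as the mean percent of control values. Significance versus control was reported at p < 0.05, 0.01 and 0.001.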

Rattus norvegicus [2] = assay: In vivo triglyceride lowering activity dosed at 0.10 % of the diet.; assay type: functional; summary of the method: as §1
[3] = biological target: T1, Sterol O-acyltransferase 1 (Rattus norvegicus) (UniProt O70536); assay: In vitro inhibition of acyl coenzyme A:cholesterol acyltransferase; parameters: concentration or dose not given beside the values; settings: concentration not given here
T1 sequence (whole entry): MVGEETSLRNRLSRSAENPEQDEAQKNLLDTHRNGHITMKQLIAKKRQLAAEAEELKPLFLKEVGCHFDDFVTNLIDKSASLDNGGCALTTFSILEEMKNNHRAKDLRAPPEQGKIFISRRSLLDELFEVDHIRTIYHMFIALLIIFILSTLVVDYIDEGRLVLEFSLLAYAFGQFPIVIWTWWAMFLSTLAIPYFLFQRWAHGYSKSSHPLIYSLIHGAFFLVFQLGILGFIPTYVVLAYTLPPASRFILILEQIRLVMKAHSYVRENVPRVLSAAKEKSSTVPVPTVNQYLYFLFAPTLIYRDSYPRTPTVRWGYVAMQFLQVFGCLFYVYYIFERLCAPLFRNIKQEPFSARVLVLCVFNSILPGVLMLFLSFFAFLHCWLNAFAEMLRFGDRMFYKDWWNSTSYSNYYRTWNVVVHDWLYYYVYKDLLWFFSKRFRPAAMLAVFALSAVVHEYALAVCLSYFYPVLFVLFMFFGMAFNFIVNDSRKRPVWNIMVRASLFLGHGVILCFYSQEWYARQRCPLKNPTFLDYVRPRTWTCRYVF
Summary of the method: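 Enzyme fatty acyl-CoA:cholesterol acyltransferase (ACAT), assayed in vitro at a single drug concentration of 5.2 μg/mL. The value is the mean percent inhibition of enzyme activity.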

Rattus norvegicus [4] = assay: In vivo sterol lowering activity when dosed as 0.01 % of the diet; assay type: functional; summary of the method: as §1
Rattus norvegicus [5] = assay: In vivo sterol lowering activity when dosed as 0.03 % of the diet; assay type: functional; summary of the method: as §1
Rattus norvegicus [6] = assay: In vivo triglyceride lowering activity when dosed at 0.03 % of the diet; assay type: functional; summary of the method: as §1
Rattus norvegicus [7] = assay: In vivo sterol lowering activity at dose of 0.10 % of the diet; assay type: functional; summary of the method: as §1

CCCCCCCCCCCCCCCCNc1ccc(C(=O)NS(=O)(=O)c2ccc(N)cc2)cc1
serum triglyceride level, percent of control (Rattus norvegicus [1]): 78% | serum triglyceride, percent of control (Rattus norvegicus [2]): 111% | inhibition [3]: 14% | serum sterol level, % of control (Rattus norvegicus [4]): 93% | serum sterol level, percent of control (Rattus norvegicus [5]): 89% | serum triglyceride level, percent of control (Rattus norvegicus [6]): 87% | serum sterol level, percent of control (Rattus norvegicus [7]): 105%

CCCCCCCCCCCCCCCCNc1ccc(C(=O)N2CCCCCC2)cc1
serum triglyceride level, percent of control (Rattus norvegicus [1]): 72% | serum triglyceride, percent of control (Rattus norvegicus [2]): 68% | inhibition [3]: < 61% | serum sterol level, % of control (Rattus norvegicus [4]): 110% | serum sterol level, percent of control (Rattus norvegicus [5]): 105% | serum triglyceride level, percent of control (Rattus norvegicus [6]): 90% | serum sterol level, percent of control (Rattus norvegicus [7]): 106%

CCCCCCCCCCCCCCCCNc1ccc(C(SCC)SCC)cc1
serum triglyceride level, percent of control (Rattus norvegicus [1]): 86% | serum triglyceride, percent of control (Rattus norvegicus [2]): 77% | inhibition [3]: 0% | serum sterol level, % of control (Rattus norvegicus [4]): 96% | serum sterol level, percent of control (Rattus norvegicus [5]): 101% | serum triglyceride level, percent of control (Rattus norvegicus [6]): 106% | serum sterol level, percent of control (Rattus norvegicus [7]): 88%

CCCCCCCCCCCCCCCCNc1ccc(CCCC(=O)O)cc1
serum triglyceride level, percent of control (Rattus norvegicus [1]): <68% | serum triglyceride, percent of control (Rattus norvegicus [2]): <51% | inhibition [3]: < 32% | serum sterol level, % of control (Rattus norvegicus [4]): 100% | serum sterol level, percent of control (Rattus norvegicus [5]): 95% | serum triglyceride level, percent of control (Rattus norvegicus [6]): <61% | serum sterol level, percent of control (Rattus norvegicus [7]): 97%

CCCCCCCCCCCCCCCCNc1ccc(C(=O)OCC)c(C(=O)OCC)c1
serum triglyceride level, percent of control (Rattus norvegicus [1]): 86% | serum triglyceride, percent of control (Rattus norvegicus [2]): <72% | inhibition [3]: < 37% | serum sterol level, % of control (Rattus norvegicus [4]): 98% | serum sterol level, percent of control (Rattus norvegicus [5]): 99% | serum triglyceride level, percent of control (Rattus norvegicus [6]): 93% | serum sterol level, percent of control (Rattus norvegicus [7]): 90%

CCCCCCCCCCCCCCCCNc1ccc(C(=O)O)c(C)c1
serum triglyceride level, percent of control (Rattus norvegicus [1]): 112% | serum triglyceride, percent of control (Rattus norvegicus [2]): 105% | inhibition [3]: 38% | serum sterol level, % of control (Rattus norvegicus [4]): 101% | serum sterol level, percent of control (Rattus norvegicus [5]): 100% | serum triglyceride level, percent of control (Rattus norvegicus [6]): 121% | serum sterol level, percent of control (Rattus norvegicus [7]): 103%

CCCCCCCCCCCCCCN(CC)c1ccc(C(=O)O)cc1
serum triglyceride level, percent of control (Rattus norvegicus [1]): 90% | serum triglyceride, percent of control (Rattus norvegicus [2]): 80% | inhibition [3]: < 38% | serum sterol level, % of control (Rattus norvegicus [4]): 93% | serum sterol level, percent of control (Rattus norvegicus [5]): 98% | serum triglyceride level, percent of control (Rattus norvegicus [6]): 92% | serum sterol level, percent of control (Rattus norvegicus [7]): 88%

CCCCCCCCCCCCCCCCNc1ccc(C2SCCCS2)cc1
serum triglyceride level, percent of control (Rattus norvegicus [1]): 105% | serum triglyceride, percent of control (Rattus norvegicus [2]): 91% | inhibition [3]: 9% | serum sterol level, % of control (Rattus norvegicus [4]): 102% | serum sterol level, percent of control (Rattus norvegicus [5]): 92% | serum triglyceride level, percent of control (Rattus norvegicus [6]): 114% | serum sterol level, percent of control (Rattus norvegicus [7]): 93%

CCCCCCCCCCCCCCCCN(C=O)c1ccc(C(=O)OCC)cc1
serum triglyceride level, percent of control (Rattus norvegicus [1]): 102% | serum triglyceride, percent of control (Rattus norvegicus [2]): 75% | inhibition [3]: 9% | serum sterol level, % of control (Rattus norvegicus [4]): 101% | serum sterol level, percent of control (Rattus norvegicus [5]): 117% | serum triglyceride level, percent of control (Rattus norvegicus [6]): 90% | serum sterol level, percent of control (Rattus norvegicus [7]): 96%

CCCCCCCCCCCCCCCCNc1ccc(C(=O)O)c(OCCCCCCCCCCCCCCCC)c1
serum triglyceride level, percent of control (Rattus norvegicus [1]): 126% | serum triglyceride, percent of control (Rattus norvegicus [2]): 84% | inhibition [3]: 6% | serum sterol level, % of control (Rattus norvegicus [4]): 90% | serum sterol level, percent of control (Rattus norvegicus [5]): 99% | serum triglyceride level, percent of control (Rattus norvegicus [6]): 82% | serum sterol level, percent of control (Rattus norvegicus [7]): 95%

CCCCCCCCCCCCCCCCNc1ccc(C(=O)OCC(=O)OC)cc1
serum triglyceride level, percent of control (Rattus norvegicus [1]): 79% | serum triglyceride, percent of control (Rattus norvegicus [2]): 74% | inhibition [3]: < 24% | serum sterol level, % of control (Rattus norvegicus [4]): 84% | serum sterol level, percent of control (Rattus norvegicus [5]): <76% | serum triglyceride level, percent of control (Rattus norvegicus [6]): 72% | serum sterol level, percent of control (Rattus norvegicus [7]): <71%

CCCCCCCCCCCCCCCCNc1ccc(C(=O)OCCO)cc1
serum triglyceride level, percent of control (Rattus norvegicus [1]): <75% | serum triglyceride, percent of control (Rattus norvegicus [2]): <52% | inhibition [3]: 17% | serum sterol level, % of control (Rattus norvegicus [4]): 106% | serum sterol level, percent of control (Rattus norvegicus [5]): 92% | serum triglyceride level, percent of control (Rattus norvegicus [6]): <65% | serum sterol level, percent of control (Rattus norvegicus [7]): <83%

CCCCCCCCCCCCCCCCNc1ccc(C(=O)NO)cc1
serum triglyceride level, percent of control (Rattus norvegicus [1]): 70% | serum triglyceride, percent of control (Rattus norvegicus [2]): 82% | inhibition [3]: 9% | serum sterol level, % of control (Rattus norvegicus [4]): 106% | serum sterol level, percent of control (Rattus norvegicus [5]): 106% | serum triglyceride level, percent of control (Rattus norvegicus [6]): 76% | serum sterol level, percent of control (Rattus norvegicus [7]): 104%

CCCCCCCCCCCCCCCCN(C(C)=O)c1ccc(C(OC(C)=O)C(N)=O)cc1 (stereo not given)
serum triglyceride level, percent of control (Rattus norvegicus [1]): 93% | serum triglyceride, percent of control (Rattus norvegicus [2]): 89% | inhibition [3]: < 40% | serum sterol level, % of control (Rattus norvegicus [4]): 109% | serum sterol level, percent of control (Rattus norvegicus [5]): 111% | serum triglyceride level, percent of control (Rattus norvegicus [6]): 86% | serum sterol level, percent of control (Rattus norvegicus [7]): 110%

CCCCCCCCCCCCCCCCNc1ccc(C(=O)COC)cc1
serum triglyceride level, percent of control (Rattus norvegicus [1]): 77% | serum triglyceride, percent of control (Rattus norvegicus [2]): <65% | inhibition [3]: < 47% | serum sterol level, % of control (Rattus norvegicus [4]): 88% | serum sterol level, percent of control (Rattus norvegicus [5]): 88% | serum triglyceride level, percent of control (Rattus norvegicus [6]): 85% | serum sterol level, percent of control (Rattus norvegicus [7]): 91%

CCCCCCCCCCCCCCCCNc1ccc(C2=NCCO2)cc1
serum triglyceride level, percent of control (Rattus norvegicus [1]): 103% | serum triglyceride, percent of control (Rattus norvegicus [2]): 76% | inhibition [3]: 0% | serum sterol level, % of control (Rattus norvegicus [4]): 100% | serum sterol level, percent of control (Rattus norvegicus [5]): 100% | serum triglyceride level, percent of control (Rattus norvegicus [6]): 94% | serum sterol level, percent of control (Rattus norvegicus [7]): 86%

CCCCCCCCCCCCCCCCNc1ccc(C(=O)O)cc1F
serum triglyceride level, percent of control (Rattus norvegicus [1]): 91% | serum triglyceride, percent of control (Rattus norvegicus [2]): <49% | inhibition [3]: < 27% | serum sterol level, % of control (Rattus norvegicus [4]): 108% | serum sterol level, percent of control (Rattus norvegicus [5]): 98% | serum triglyceride level, percent of control (Rattus norvegicus [6]): 89% | serum sterol level, percent of control (Rattus norvegicus [7]): <79%

CCCCCCCCCCCCCCCCNc1ccc(C(=O)C(C#N)C(=O)OCC)cc1 (stereo not given)
serum triglyceride level, percent of control (Rattus norvegicus [1]): 83% | serum triglyceride, percent of control (Rattus norvegicus [2]): 105% | inhibition [3]: < 40% | serum sterol level, % of control (Rattus norvegicus [4]): 115% | serum sterol level, percent of control (Rattus norvegicus [5]): 100% | serum triglyceride level, percent of control (Rattus norvegicus [6]): 90% | serum sterol level, percent of control (Rattus norvegicus [7]): 100%

CCCCCCCCCCCCCCCCNc1ccc(C(=O)NS(=O)(=O)c2ccc([N+](=O)[O-])cc2)cc1
serum triglyceride level, percent of control (Rattus norvegicus [1]): 92% | serum triglyceride, percent of control (Rattus norvegicus [2]): 108% | inhibition [3]: < 43% | serum sterol level, % of control (Rattus norvegicus [4]): 105% | serum sterol level, percent of control (Rattus norvegicus [5]): 94% | serum triglyceride level, percent of control (Rattus norvegicus [6]): <79% | serum sterol level, percent of control (Rattus norvegicus [7]): <82%

CCCCCCCCCCCCCCCCNc1ccc(C(=O)OCC(=O)O)cc1
serum triglyceride level, percent of control (Rattus norvegicus [1]): 76% | serum triglyceride, percent of control (Rattus norvegicus [2]): <65% | inhibition [3]: 45% | serum sterol level, % of control (Rattus norvegicus [4]): 87% | serum sterol level, percent of control (Rattus norvegicus [5]): 88% | serum triglyceride level, percent of control (Rattus norvegicus [6]): 91% | serum sterol level, percent of control (Rattus norvegicus [7]): <83%
